Measurements as given in ChEMBL document CHEMBL1275561, “In vitro activities of doripenem, a new broad-spectrum carbapenem, against recently collected clinical anaerobic isolates, with emphasis on the Bacteroides fragilis group” (2008).
Converted amounts (≈) assume the structure as drawn.

What was measured:
Assay type in all cases: functional
[1] = tested on: Parabacteroides distasonis; experiment: Antimicrobial activity against Bacteroides distasonis by agar dilution method
Procedure, shortened: (§1)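 CLSI agar dilution on enriched brucella agar (5% lysed defibrinated sheep blood, 1 μg/ml vitamin K1), with drug plates made on the test day. Log-phase cells were adjusted to 0.5 McFarland, and about 10^5 CFU/spot was delivered by Steers replicator. Plates were incubated anaerobically at 37°C for 48 h. MIC was the lowest concentration giving a marked growth change versus the control plate. Controls were B. fragilis ATCC 25285 and B. thetaiotaomicron ATCC 29741.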

[2] = tested on: Bacteroides caccae; experiment: Antimicrobial activity against Bacteroides caccae assessed as resistant isolates by agar dilution method
Procedure, shortened: (§2)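 CLSI agar dilution on enriched brucella agar (5% lysed defibrinated sheep blood, 1 μg/ml vitamin K1), plates made on test day. Log-phase inocula adjusted to 0.5 McFarland; about 10^5 CFU/spot by Steers replicator. Incubated anaerobically at 37°C for 48 h. MIC was the lowest concentration giving a marked change in growth versus the drug-free control plate. Resistance rates used CLSI anaerobe breakpoints. Controls were B. fragilis ATCC 25285 and B. thetaiotaomicron ATCC 29741.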

[3] = tested on: Bacteroides caccae; experiment: Antimicrobial activity against Bacteroides caccae by agar dilution method; procedure, shortened: as §1
[4] = tested on: Parabacteroides distasonis; experiment: Antimicrobial activity against Bacteroides distasonis assessed as resistant isolates by agar dilution method; procedure, shortened: as §2
[5] = tested on: Bacteroides fragilis; experiment: Antimicrobial activity against Bacteroides fragilis by agar dilution method; procedure, shortened: as §1
[6] = tested on: Bacteroides fragilis; experiment: Antimicrobial activity against Bacteroides fragilis assessed as resistant isolates by agar dilution method; procedure, shortened: as §2
[7] = tested on: Bacteroides ovatus; experiment: Antimicrobial activity against Bacteroides ovatus by agar dilution method; procedure, shortened: as §1
[8] = tested on: Bacteroides ovatus; experiment: Antimicrobial activity against Bacteroides ovatus assessed as resistant isolates by agar dilution method; procedure, shortened: as §2
[9] = tested on: Bacteroides thetaiotaomicron; experiment: Antimicrobial activity against Bacteroides thetaiotaomicron by agar dilution method; procedure, shortened: as §1
[10] = tested on: Bacteroides thetaiotaomicron; experiment: Antimicrobial activity against Bacteroides thetaiotaomicron assessed as resistant isolates by agar dilution method; procedure, shortened: as §2
[11] = tested on: Bacteroides uniformis; experiment: Antimicrobial activity against Bacteroides uniformis by agar dilution method; procedure, shortened: as §1
[12] = tested on: Bacteroides uniformis; experiment: Antimicrobial activity against Bacteroides uniformis assessed as resistant isolates by agar dilution method; procedure, shortened: as §2
[13] = tested on: Phocaeicola vulgatus; experiment: Antimicrobial activity against Bacteroides vulgatus by agar dilution method; procedure, shortened: as §1
[14] = tested on: Phocaeicola vulgatus; experiment: Antimicrobial activity against Bacteroides vulgatus assessed as resistant isolates by agar dilution method; procedure, shortened: as §2
[15] = tested on: Bacteroides eggerthii; experiment: Antimicrobial activity against Bacteroides eggerthii by agar dilution method; procedure, shortened: as §1
[16] = tested on: Bacteroides eggerthii; experiment: Antimicrobial activity against Bacteroides eggerthii assessed as resistant isolates by agar dilution method; procedure, shortened: as §2
[17] = tested on: Parabacteroides merdae; experiment: Antimicrobial activity against Bacteroides merdae by agar dilution method; procedure, shortened: as §1
[18] = tested on: Parabacteroides merdae; experiment: Antimicrobial activity against Bacteroides merdae assessed as resistant isolates by agar dilution method; procedure, shortened: as §2
[19] = tested on: Bacteroides nordii; experiment: Antimicrobial activity against Bacteroides nordii by agar dilution method; procedure, shortened: as §1
[20] = tested on: Bacteroides nordii; experiment: Antimicrobial activity against Bacteroides nordii assessed as resistant isolates by agar dilution method; procedure, shortened: as §2
[21] = tested on: Clostridioides difficile; experiment: Antimicrobial activity against Clostridium difficile by agar dilution method
[22] = tested on: Clostridium perfringens; experiment: Antimicrobial activity against Clostridium perfringens by agar dilution method
[23] = tested on: [Clostridium] innocuum; experiment: Antimicrobial activity against Clostridium innocuum by agar dilution method
[24] = tested on: [Clostridium] innocuum; experiment: Antimicrobial activity against Clostridium innocuum assessed as resistant isolates by agar dilution method; conditions: pooled result: one value given for 4 cell lines, strains, targets or settings
[25] = tested on: Clostridium paraputrificum; experiment: Antimicrobial activity against Clostridium paraputrificum by agar dilution method
[26] = tested on: Clostridium subterminale; experiment: Antimicrobial activity against Clostridium subterminale by agar dilution method
[27] = tested on: Clostridium tertium; experiment: Antimicrobial activity against Clostridium tertium by agar dilution method
[28] = tested on: Finegoldia magna; experiment: Antimicrobial activity against Finegoldia magna by agar dilution method
Procedure, shortened: (§3)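 Gram-positive anaerobes were tested by CLSI agar dilution on brucella agar enriched with 5% lysed defibrinated sheep blood and 1 μg/ml vitamin K1. Inoculum was log-phase growth at 0.5 McFarland, about 10^5 CFU/spot by replicator. Incubation was anaerobic, 37°C, 48 h. MIC was the lowest concentration with a marked growth change versus the drug-free plate. Eubacterium lentum ATCC 43055 was the control, and tests were repeated if it fell outside the CLSI range.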

[29] = tested on: Finegoldia magna; experiment: Antimicrobial activity against Finegoldia magna assessed as resistant isolates by agar dilution method
Procedure, shortened: (§4)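 Agar dilution following CLSI on brucella agar with 5% lysed defibrinated sheep blood and 1 μg/ml vitamin K1, plates made on test day. Log-phase cells at 0.5 McFarland, about 10^5 CFU/spot by Steers replicator, 48 h anaerobic at 37°C. MIC read as the lowest concentration causing a marked growth change versus control. Resistance counted by CLSI anaerobe breakpoints. Eubacterium lentum ATCC 43055 served as control.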

[30] = tested on: Peptoniphilus asaccharolyticus; experiment: Antimicrobial activity against Peptoniphilus asaccharolyticus by agar dilution method; procedure, shortened: as §3
[31] = tested on: Peptoniphilus asaccharolyticus; experiment: Antimicrobial activity against Peptoniphilus asaccharolyticus assessed as resistant isolates by agar dilution method; conditions: pooled result: one value given for 4 cell lines, strains, targets or settings; procedure, shortened: as §4
[32] = tested on: Parvimonas micra; experiment: Antimicrobial activity against Micromonas micros by agar dilution method; procedure, shortened: as §3
[33] = tested on: Anaerococcus prevotii; experiment: Antimicrobial activity against Anaerococcus prevotii by agar dilution method; procedure, shortened: as §3
[34] = tested on: Peptostreptococcus sp.; experiment: Antimicrobial activity against Peptostreptococcus sp. by agar dilution method
Procedure, shortened: (§5)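 Log-phase isolates were adjusted to 0.5 McFarland, and about 10^5 CFU/spot was delivered by Steers replicator. Plates were incubated anaerobically at 37°C for 48 h. MIC was the lowest concentration giving a marked growth change versus the control plate. Eubacterium lentum ATCC 43055 was the QC strain, with repeats when out of range.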

[35] = tested on: Cutibacterium acnes; experiment: Antimicrobial activity against Propionibacterium acnes by agar dilution method; procedure, shortened: as §5
[36] = tested on: Cutibacterium acnes; experiment: Antimicrobial activity against Propionibacterium acnes assessed as resistant isolates by agar dilution method; procedure, shortened: as §4
[37] = tested on: Propionibacterium; experiment: Antimicrobial activity against Propionibacterium sp. by agar dilution method; procedure, shortened: as §5
[38] = tested on: Propionibacterium; experiment: Antimicrobial activity against Propionibacterium sp. assessed as resistant isolates by agar dilution method; procedure, shortened: as §4

Work on `C[C@@H](O)[C@H]1C(=O)N2C(C(=O)O)=C(SCCNC=N)C[C@H]12` [IMIPENEM ANHYDROUS] yielded an MIC50 [1] of 0.25 µg/mL (≈ 0.835 µM), an MIC90 [1] of 2 µg/mL (≈ 6.68 µM) and an Activity [2] of 0%. For the same molecule, the MIC50 [3] was 0.5 µg/mL (≈ 1.67 µM), the MIC90 [3] was 2 µg/mL (≈ 6.68 µM) and the Activity [4] was 0%. It also gave an MIC50 [5] of 0.5 µg/mL (≈ 1.67 µM), an MIC90 [5] of 1 µg/mL (≈ 3.34 µM) and an Activity [6] of 1%. The MIC50 [7] was 0.5 µg/mL (≈ 1.67 µM), the MIC90 [7] was 2 µg/mL (≈ 6.68 µM) and the Activity [8] was 0%. The MIC50 [9] was 1 µg/mL (≈ 3.34 µM), the MIC90 [9] was 2 µg/mL (≈ 6.68 µM) and the Activity [10] was 0%. It also gave an MIC50 [11] of 1 µg/mL (≈ 3.34 µM), an MIC90 [11] of 1 µg/mL (≈ 3.34 µM) and an Activity [12] of 0%. For the same molecule, the MIC50 [13] was 1 µg/mL (≈ 3.34 µM), the MIC90 [13] was 2 µg/mL (≈ 6.68 µM) and the Activity [14] was 0%. For the same molecule, the MIC50 [15] was 0.5 µg/mL (≈ 1.67 µM), the MIC90 [15] was 1 µg/mL (≈ 3.34 µM) and the Activity [16] was 0%. It also gave an MIC50 [17] of 0.5 µg/mL (≈ 1.67 µM), an MIC90 [17] of 1 µg/mL (≈ 3.34 µM) and an Activity [18] of 0%. For the same molecule, the MIC50 [19] was 0.5 µg/mL (≈ 1.67 µM), the MIC90 [19] was 1 µg/mL (≈ 3.34 µM) and the Activity [20] was 0%. It also gave an MIC [21] of 2 µg/mL (≈ 6.68 µM), an MIC50 [22] of 0.5 µg/mL (≈ 1.67 µM) and an MIC90 [22] of 0.5 µg/mL (≈ 1.67 µM). The MIC50 [23] was 2 µg/mL (≈ 6.68 µM), the MIC90 [23] was 2 µg/mL (≈ 6.68 µM) and the Activity [24] was 16.7%. It also gave an MIC50 [25] of 2 µg/mL (≈ 6.68 µM), an MIC90 [25] of 2 µg/mL (≈ 6.68 µM) and an MIC50 [26] of 2 µg/mL (≈ 6.68 µM). The MIC90 [26] was 2 µg/mL (≈ 6.68 µM), the MIC50 [27] was 2 µg/mL (≈ 6.68 µM) and the MIC90 [27] was 2 µg/mL (≈ 6.68 µM). It also gave an MIC50 [28] of 0.25 µg/mL (≈ 0.835 µM), an MIC90 [28] of 0.25 µg/mL (≈ 0.835 µM) and an Activity [29] of 0%. It also gave an MIC50 [30] of 0.125 µg/mL (≈ 0.418 µM), an MIC90 [30] of 0.5 µg/mL (≈ 1.67 µM) and an Activity [31] of 0%. The MIC50 [32] was 0.125 µg/mL (≈ 0.418 µM), the MIC90 [32] was 0.5 µg/mL (≈ 1.67 µM) and the MIC50 [33] was 0.125 µg/mL (≈ 0.418 µM). It also gave an MIC90 [33] of 0.5 µg/mL (≈ 1.67 µM), an MIC50 [34] of 0.125 µg/mL (≈ 0.418 µM) and an MIC90 [34] of 0.5 µg/mL (≈ 1.67 µM). For the same molecule, the MIC [35] was 0.06 µg/mL (≈ 0.2 µM), the MIC50 [35] was 0.06 µg/mL (≈ 0.2 µM) and the MIC90 [35] was 0.06 µg/mL (≈ 0.2 µM). For the same molecule, the Activity [36] was 0%, the MIC [37] was 0.06 µg/mL (≈ 0.2 µM) and the MIC50 [37] was 0.06 µg/mL (≈ 0.2 µM). For the same molecule, the MIC90 [37] was 0.25 µg/mL (≈ 0.835 µM) and the Activity [38] was 0%.
